Fewer inactive variants are shown than the library holds.
B1: tRNA (parent)
chain: GUUCCGUUGGCGUAAUGGUAACGCGUCUCCCUCCUAAGGAGAAGACUGCGGGUUCGAGUCCCGUACGGAACG

Variants of: B1
Assay: yeast fitness relative to wild type (ratio to wild type); higher = fitter; tRNA-Arg(CCU), competitive growth, 37 C, YPD
Method in brief: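 Variants of the tRNA-Arg(CCU) gene, chemically synthesised with a 3% per-site mutation rate at 69 sites, were placed at the native genomic locus in Saccharomyces cerevisiae. The pooled strains were competed in YPD at 37°C for 24 hours in six parallel replicates. Gene amplicons from the start population and from each end population were read by 100-nucleotide paired-end sequencing. Darwinian fitness relative to wild type came from changes in genotype frequencies; genotypes needed ≥ 100 starting reads, and estimates < 0.5 were set to 0.5.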

Variant	yeast fitness
GUCCCGUUAGCGUAAUGGUAACGCGUCUCCCUCCUAAGGAGUAGACUGCGGGUUCGAGUCCCGUACGGAUCG [U3C G9A A42U A70U]	≤ 0.5
GUUCCGUUGGCGUGAUGGUAACGCGUCUCCCUCAUAAGGAGAAGACUGCGGGUUCGAGUACCGUACGGAACG [A14G C34A C60A]	≤ 0.5
GUUCCGUUGGCGUAAUGGUAAAGCGUCUUCCUCCUAAGGAGAAGACUGUGGGUUCGAGUCCCGUACGGAACG [C22A C29U C49U]	0.622
GUUCCGUUGGCGUAUUGGUAACGGGUCUCCCACCUAAGGAAAAGACUGCGGGUUCGAGUCCCGUACGGAACG [A15U C24G U32A G41A]	≤ 0.5
GUUCGGUUGGCGUAAUGGUAACCCGUCUCCCUUCUAAGGAGACGACUGCGGGUUCGAGUCCCGAACGGAACG [C5G G23C C33U A43C U64A]	≤ 0.5
GUUCCGUUGGCGUAAUGGUAACGCGUCUCCCUCCUAAGGAGAAGACUGGGGGUUCGAGUCCCAUACGGAACG [C49G G63A]	0.86
GUUCCGUUGGCGUAAUGGUAGCGGGUCUCCCUCCUAAGGAGAAGACUCCGGGUUCGAGUCCCGUACGGAACG [A21G C24G G48C]	≤ 0.5
GUUGCGUUGGCGUAAUGGCAACGCGUCUCCCUCCUAAGGAGAAGACUGCGGGUUCGAGUCCCGUACGGAACG [C4G U19C]	0.99
GUUUCGUUGGAGUAAUGGUAACGCGUCGCCUUCCUAAGGAGAAGACUGCGCGUUCGAGUCCCGUACGGAACG [C4U C11A U28G C31U G51C]	≤ 0.5
GUUCCGUCGGUGUAAUGGUAACGCGUCUCCCUCCUUAGGAGAAGACUGCGGGUUCGAGUCCCGUACGGAACG [U8C C11U A36U]	≤ 0.5
GUUCCAUUGGCGUAAUGGUAACGCGUGUCCCUCCUAAGGAGAAGAUUGCGGGUUCGAGUACCGUAGGCAACG [G6A C27G C46U C60A C66G G68C]	≤ 0.5
GUUUCGUUGGCGGAAUGGUAACGCGUCUCCCUCCUAAGGAGAAGACUGAGGGUUUGAGUUUCGUACGGAACG [C4U U13G C49A C55U C60U C61U]	≤ 0.5
GUUCCGUUGGCGUAAUGGUGACGCGUAUCCCUCCUAAGGAGAAGACUACGGGUUCGAGUCCCGUACGGAACG [A20G C27A G48A]	0.762
GUUCCGUUGGCGUAAUGGUAACGAGUCUCCCUCCUAAGGAGGAGACUCCGGGUUCGAGUCCCGUACGGAACG [C24A A42G G48C]	≤ 0.5
GUUCCGUUGGGGUAAUGGUAACGCGUCUCCCUCCUAAGGAGAAGAAUGUGGGUCCGAGUUCCGUACGGAACG [C11G C46A C49U U54C C60U]	≤ 0.5
GUUCCCUUGGCGUUAUGCUAACGCGUCUCCCUCCUAAGGAGAAGACUGUGGGUUCGAGUCCCGUACGGAACG [G6C A14U G18C C49U]	≤ 0.5
GUUCCGUUGGUGUAAUGGUAACGGGUCUCCCUCCUAAGGAGAAGCCUGCGGGUUCGAGUACCGUACGUAACG [C11U C24G A45C C60A G68U]	≤ 0.5
GUUCCGUUGGCGUAAUGGUAACGCGUCCCCCUACUAAGGAGAAGACUGUGGGUUGGAGUCCCGUACGGAACG [U28C C33A C49U C55G]	≤ 0.5
GUUCCGUUGGCGUAAUGGUAACGCGUCUCCCUUCUAAGGAGAAGACUGCGGGUUCUAGUCCCGUGCGGAACG [C33U G56U A65G]	≤ 0.5

Variant	yeast fitness
GUUCCCUUGGCGUAAUGGUAACGAGUCUCCCUCCUAAGGAGAAGACUGCGGGUUCGAGUCCCGUACGGAACG [G6C C24A]	0.525
GUUCCGUUGGCGUAAUGGUAACGCGUCUCCCUCCUAGGGAGAAGACUGCGGGUUCGAGUCCGGUACGGAACG [A37G C62G]	0.676
GGUCCGUUGGCGCAAUGGUAGCGCGUCUCCCUCCUAAGCAGAAGACUGCGGGUUUGAGUCCCGUACGGAACG [U2G U13C A21G G39C C55U]	≤ 0.5
GUUCCGUUGGCGUUGUGGUAACGCGUCUCCCUCCUAAGGAGAAGACUGGGGGUUCGAGUCCCGUACGGAACG [A14U A15G C49G]	≤ 0.5
GUUCCGUUGGCGUAAUGGUAACGUGUCUCCCGCCUAAGGAGAAGACUGCGGCUUCGAGUCCCAUACGCAACG [C24U U32G G52C G63A G68C]	≤ 0.5
GUUCCGUUGGCGUAAUGGUAACGCGUCUCCCUCCUAAGGAGAAGACUGCGGAUUCGAGUCCCGUACGUAACG [G52A G68U]	0.653
GAUCCGUUGGCGUAAUGGUAACGCGUCUCCCUCCUAAGGAGAACAAUGCGGGUUCCAGUCCCGUACGGAACG [U2A G44C C46A G56C]	≤ 0.5
GUUCCGUUGGCGUAAUGGUAACGCGUCUCCCUCCUAAGGAGAAGAAUGCGGGUUCGAGUCCCAUACGGAACG [C46A G63A]	0.949
GUUCCGUUGGCGUAAUGGUAACGCGUCUCCCUCCUAACGAGAAGACUGCGGGUUCGAGUCCCGUAUGGAACG [G38C C66U]	0.664
GUUUCGUUGGCGUAAUGGUAACGCGUCUCCUUCCUAAGGAGAAGACUGCGGGUUCGAGUCCCGUACCGAACG [C4U C31U G67C]	0.598
GUCCCGUUGGCGUAAUGGUAACGCGUCUCCCUCCUACGGAGAAGACUGCGGGUUCGAGUCCGGUACGGAACG [U3C A37C C62G]	0.548
GUUCCGUUGGCGUAAUGGUAACGCGUCUCCCUCCUAAGGGGUAGACUGCGGGUUCGAGUCCCGUACGGAACG [A40G A42U]	0.71
GUUCCGUUGGCGUAAUGGUAACGCGUCUCCCUCCUAAGGAGAAGUAUGCGGGUUCGAGUGCCGUACGGAACG [A45U C46A C60G]	0.521
GUUCCGUUGGCGUAAUGGUAACGCCUCUCCCUCCUAAGGAGAAGAAUGCGGGUUCGAAUCCCGUACGGAACG [G25C C46A G58A]	≤ 0.5
GUUCCGUUGGCGUACUGGUAACGCGUCUCACUCCUAAGGAGCAGACUGCGGGUUUGAGUCCCGUACGGAACG [A15C C30A A42C C55U]	≤ 0.5
GUUCAGUUGGCGUAUUGGUAACGCGUCUCCCUCCUAAGGAGAAGACUGCGGGUUCGAGUCCCGUACGGAACG [C5A A15U]	0.626
GUUCCGUUGGCGUAAUGCUAACGCGUCUCCUUCCUAAGGAGAUGACUGCGGGUUCGAGUCCCGUACGGAACG [G18C C31U A43U]	0.588
GAUCCGUUGGCGUAAUGGUAAUGCGUCUCCCACCUAAGGAGAAGACUGCGGGUUCGAGUCCCGUGCGGAACG [U2A C22U U32A A65G]	≤ 0.5
GUUCCGUUGGCGUAAUGGUAACGCGUCUGCCUCCUAAGGAGAAGACUGCGGGUUCAAGUCACGUACGGAACG [C29G G56A C61A]	0.547
